Screening results (PubChem)
miR122 inh = miR-122 inhibition in Huh7 cells; Huh7 miR-122 Renilla luciferase sensor, 48 h; neutral wells = 0, positive control = 100; hit rate 0.3% among 340,000; AID 602342; activation (reporter increase), % at 12.5 µM;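 active = mean replicate activation score at least 90 and every replicate individually at or above 90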;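 also: higher luciferase means less miR-122 activity so hits act as miR-122 inhibitors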
Cneo AK release = Cryptococcus neoformans lysis via adenylate kinase release; C. neoformans lysis, adenylate kinase release luminescence, 4 h; normalised: neutral wells 0, clomiphene wells 100; lysis activity, % at 15 µM; hit rate 0.2% among 360,000; AID 651654;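 active = mean lysis activity across replicates of at least 80%, whatever share of replicates individually reach that level; inactive = mean lysis activity below 80%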
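Assay system: Cryptococcus neoformans yeast cells / Dosing: single-point compound dose / Timing: 4 h at 37 °C static, read 1 h later / Measured by: luminescence of released adenylate kinase using an AK detection reagent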
Rtt109 Vps75 = C. albicans Rtt109 histone acetyltransferase inhibition | purified Rtt109/Vps75, ThioGlo CoA-SH fluorescence, 4 h | AID 540336 | hit rate 0.16% among 330,000 | inhibition, % at 34.9 µM | Q5AAJ8;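 active = inhibition of at least 50% in every replicate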
Target sequence (Q5AAJ8 whole entry, looked up): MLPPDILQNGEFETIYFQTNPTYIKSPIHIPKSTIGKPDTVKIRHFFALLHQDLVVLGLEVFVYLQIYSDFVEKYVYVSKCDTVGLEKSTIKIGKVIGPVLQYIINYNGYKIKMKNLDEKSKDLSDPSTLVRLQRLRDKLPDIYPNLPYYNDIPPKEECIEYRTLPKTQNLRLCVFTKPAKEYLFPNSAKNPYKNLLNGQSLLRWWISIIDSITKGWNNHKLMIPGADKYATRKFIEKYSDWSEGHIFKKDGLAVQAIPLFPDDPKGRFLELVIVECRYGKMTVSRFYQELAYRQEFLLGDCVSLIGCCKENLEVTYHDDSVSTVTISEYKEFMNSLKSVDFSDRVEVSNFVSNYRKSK
INS-1E GSIS act = primary screen for activators of insulin secretion dependent on glucose, INS-1E cells, GLuc reporter luminescence; INS-1E GLuc reporter insulin secretion, 2-3 h; activation, % at 16.6 µM; hit rate 0.61% among 370,000;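 active = lowest replicate activation of at least 40%, so every replicate reaches that level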
HIV Env fusion = blocks HIV Env-driven cell-cell fusion | HeLa-JRFL Env/CEM21 cell fusion, luciferase | inhibition, % at 12.3 µM | hit rate 1.1% among 360,000 | AID 651610;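 active = mean replicate inhibition score of at least 50 and every replicate individually at or above 50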
dFosB activator = mouse delta FosB homodimer activation; hit rate 0.99% among 340,000; activation, % at 25 µM; AID 493131; purified delta FosB, TAMRA-CDK5 oligo fluorescence polarization; percent of positive-control signal above neutral wells; P13346;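 active = mean activation above about 17%, with every replicate also reaching it, limit read from the data, passing the limit was not always enough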
A number is an active result; n = inactive; u = inconclusive; x = no result shown; [ ] = remark or other dose. Rows were chosen to be rich in hits. Some 2.4% of all compounds tested hit in one or more screens of this group.

SMILES	miR122 inh	Cneo AK release	Rtt109 Vps75	INS-1E GSIS act	HIV Env fusion	dFosB activator
Cc1nn(CC(=O)NCc2cccnc2)c(C)c1[N+](=O)[O-]	x	x	68.2	n	n	n
Cn1cnc(S(=O)(=O)N2CCCCN3[C@@H](CO)[C@@H](c4ccc(C#CC5CC5)cc4)[C@@H]3C2)c1	n	n	x	x	x	x
COc1ccc2c(c1)CCc1c(C(=O)NCCc3ccc(OC)c(OC)c3)noc1-2	n	n	n	x	59	n
O=[N+]([O-])c1ccc(N=Nc2c(Cl)cc(O)cc2Cl)cc1	n	n	n	n	85	n
CC1(C)C2CCC1(C)C(OC(=O)C[n+]1ccccc1N)C2 (stereo not given)	n	n	n	41.5	n	n
COc1cccc(/C=N\NC(=O)c2ccc(Cn3cc(Br)c([N+](=O)[O-])n3)o2)c1O	x	x	x	n	n	24
Cc1ccc(NC2=C/C(=N/S(=O)(=O)c3cccs3)c3ccccc3C2=O)cc1	x	x	n	x	74	n
CCN1/C(=C2\SC(=S)N(Cc3ccccc3)C2=O)Sc2ccccc21	x	x	n	x	n	n
Cc1ccc(-n2c(-c3ccccc3)c[nH]c2=S)cc1	x	x	n	n	n	n
O=C(Cc1ccncc1)NCC[C@@H]1CC[C@H](NC(=O)Nc2cccc(F)c2)[C@H](CO)O1	x	n	x	n	n	x
CC1(C(=O)NS(=O)(=O)c2ccc(Cl)s2)CCN1C(=O)C1(c2ccc(Cl)cc2)CCC1 (stereo not given)	n	n	x	58.9	n	x
C[n+]1c2n(c3ccccc31)N=C(c1cc(C(C)(C)C)c(O)c(C(C)(C)C)c1)CS2	n	x	n	301	u	n
CC1(C(=O)NS(=O)(=O)c2ccccc2Cl)CCN1C(=O)C1(c2ccccc2)CC1 (stereo not given)	n	n	x	n	n	x
O=S(=O)(NC1CCN(Cc2ccc(OCCO)cc2)CC1)c1cc(C(F)(F)F)ccc1Cl	x	n	x	x	n	x
COc1ccc(OC)c2nc3c(C(=O)NCCN(C)C)cccc3nc12	n	x	n	n	n	87
O=C(NNc1ccc([N+](=O)[O-])cc1)C12CC3CC(CC(C3)C1)C2	n	n	n	n	69	n
O=C(C[C@@H]1CC[C@H](NC(=O)CC2CC2)[C@H](CO)O1)NCc1ccccc1	x	x	x	n	x	x
CN(C)c1ccc(O)c2c1CC1CC3[C@@H](N(C)C)C(=O)C(C(N)=O)C(=O)[C@]3(O)C(=O)C1C2=O (stereo not given in full)	n	n	n	x	86.8	n
Cc1nn(C)cc1NC(=O)C[C@@H]1CC[C@H]2[C@@H](COc3ccc(NC(=O)NC(C)C)cc3C(=O)N2C)O1	n	n	x	n	n	x
COc1cccc(-c2cn(CC[C@@H]3CC[C@@H](NC(C)=O)[C@H](CO)O3)nn2)c1	x	113	x	n	n	x
O=C(NCCN1CCCCC1)Nc1ccc([N+](=O)[O-])cc1	n	n	51.2	n	n	n
CO[C@H]1CN(C)C(=O)c2cc(NC(=O)C3CCOCC3)ccc2OC[C@@H](C)NC[C@@H]1C	n	n	x	n	n	x
CC(=O)N(C)C[C@@H]1Oc2ccccc2C(=O)N(C)C[C@@H]1C	x	x	x	n	x	x
Cc1ccc(S(=O)(=O)Nc2ccccc2C(O)c2ccccc2)cc1 (stereo not given)	n	n	n	n	n	n
COc1ccc2c3c(n(C)c2c1)[C@H](CO)N(CC1CCOCC1)CC31CN(C(=O)Nc2ccccc2)C1	x	x	x	n	x	x
CO[C@H]1CN(C)C(=O)c2cc(NC(=O)C3CCOCC3)ccc2OC[C@H](C)N(Cc2nccs2)C[C@H]1C	x	n	x	n	74.3	x
Cc1cccc(NC(=S)N/N=C/c2cccc([N+](=O)[O-])c2)c1	n	n	n	x	x	n
COc1ccc(OC)c(/C=N/n2c(C)nc3ccccc3c2=O)c1	n	n	x	n	n	x
OC(c1ccc(Cl)c(F)c1)c1ncc(-c2cccc(F)c2)[nH]1 (stereo not given)	123.7	n	x	n	n	x
C[C@@H]1CN([C@@H](C)CO)C(=O)c2cc(NS(=O)(=O)c3cccs3)ccc2O[C@H]1CN(C)C(=O)Nc1ccc(C(F)(F)F)cc1	n	n	x	n	x	x
